Laboratory results from article PMC12257511 (Journal of the American Chemical Society, 2025).
Where a SMILES comes first, the peptide text is derived from it. Bridges are numbered along the chain shown (N, C = ends).

Tests used:
αSyn [1] = target: T1, αSyn (Homo sapiens, UniProt P37840); assay: Phase separation assay of αSyn with peptides; format: biochemical
How it was run: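 αSyn monomer dissolved in 10 mM NaOH to neutral pH, filtered, stored at −80 °C as a 400 μM stock. Mixed with 10% PEG in buffer pH 7.5 (DIC series: 20 mM sodium phosphate) and test compound from DMSO stock, 1% DMSO final. αSyn 100 μM unless stated (20–200 μM range); peptide 10–1,000 μM. Incubated 30 min at 4 °C. DIC at room temperature; turbidity at 600 nm, 1 mm cell, Peltier-controlled.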

αSyn1–103 = assay: Phase separation assay with C-terminally truncated αSyn; format: biochemical, human; conditions: 400 μM peptide, DIC images
αSyn [2] = target: T1, αSyn; assay: ThT/ANS fluorescence assay of spontaneous αSyn aggregation; format: biochemical
How it was run: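 αSyn monomer diluted in 10× PBS with 20 μM ThT and 50 μM ANS (from 1 mM stock) and test compound at 0.1–10 mol equiv, prepared on ice. Plate held at 37 °C, cycling 3 min shaking/27 min quiescence. Bottom read: ThT ex 440 nm, ANS ex 380 nm, em 480 nm; three repeats per sample. […].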

[3] = Self-assembly and solubility of the peptide itself; format: physicochemical; conditions: microscopy and turbidity measurements, absence of αSyn
How it was run: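 Test compound alone, without αSyn, added from DMSO stock to 10% PEG buffer at 1% DMSO final, over a range of concentrations. Incubated 30 min at 4 °C. Turbidity read at 600 nm in a 1 mm cell; supernatant fluorescence also measured.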

C[C@@H](O)[C@H](NC(=O)[C@H](CCCNC(=N)N)NC(=O)[C@H](Cc1c[nH]c2ccccc12)NC(=O)[C@H](Cc1c[nH]c2ccccc12)NC(=O)[C@H](CCCNC(=N)N)NC(=O)[C@@H]1CCCN1C(=O)[C@H](CCCCN)NC(=O)[C@@H]1CSCC(=O)N[C@@H](Cc2ccc(O)cc2)C(=O)N[C@@H](CCC(N)=O)C(=O)N[C@@H](CCCNC(=N)N)C(=O)N[C@@H](Cc2c[nH]c3ccccc23)C(=O)N1)C(=O)N[C@@H](CS)C(=O)N[C@@H](Cc1ccc(O)cc1)C(=O)N[C@@H](Cc1c[nH]c2ccccc12)C(=O)N[C@@H](CS)C(=O)NCC(=O)N[C@@H](CCCCN)C(=O)N[C@@H](CCCCN)C(=O)N[C@@H](CCCCN)C(N)=O [FL2] ({CH2CO}-YQRWCKPRWWRTCYWCGKKK-NH2; thioether N-5)
Temperature-dependent turbidity of the condensates (αSyn [1]; PBS buffer, 400 μM FL2 or 1 mM FD1): dissociated to a dispersed monomeric state as the temperature increased
Concentration dependence of droplet formation (αSyn [1]; peptide 10–1,000 μM, 100 μM αSyn, 30 min at 4 °C, turbidity at 600 nm and fluorescence of the dilute phase): concentration-dependent increase in droplet formation
LLPS efficiency with αSyn1–103 (class label in DIC image) (αSyn1–103): formed aggregates rather than liquid droplets
ANS fluorescence in the droplets (αSyn [2]; 400 μM FL2, 3 h incubation at 37 °C, fluorescence images): increase in ANS fluorescence intensity in the droplets
Effect on spontaneous αSyn fibril formation, condition ii (αSyn [2]; 10% PEG in PBS, 0.1 to 10 mol equiv peptide, ThT, 37 °C, three repeats): a reduction in both ThT fluorescence intensity and lag time
Maximum ThT and ANS intensity at high peptide concentrations (αSyn [2]; conditions ii and iii): decrease of magnitude of ThT signal and increase of ANS intensity
Effect on spontaneous αSyn fibril formation, condition i (αSyn [2]; no PEG, PBS buffer, 0.1 to 10 mol equiv peptide, ThT, 37 °C, three repeats): no acceleration of the fibril formation of αSyn but rather expanded the lag time
Self-assembly of the peptide itself [3]: tends to undergo self-assembly and/or LLPS at high concentrations
